Assay results collected from several papers.
Protocols differ between the studies behind these lines.
Target: Mitogen-activated protein kinase 10 (MAPK10, Homo sapiens, UniProt P53779)

| SMILES | assay | setting | remaining binding [%] |
| --- | --- | --- | --- |
| COc1ncc2cc3ccccc3nc2c1C#N | cell-free assay, competition with immobilised ligand | 5 µM | 100 |
| N[C@H]1CCN(c2nccc(-c3cnn4ncccc34)n2)C1 | binding | 1 µM | 60 |
| COc1cnc(Nc2cccc(S(N)(=O)=O)c2)nc1N1CCN(c2ccccc2)CC1 | binding, competition with immobilised ligand | 1 µM | 83 |
| c1cnn2ncc(-c3ccnc(N4CCC45COC5)n3)c2c1 | binding | 1 µM | 27 |
| O=C(Nc1c[nH]nc1C(=O)NC1CCNCC1)c1cc(F)cc(F)c1 | binding, competition with immobilised ligand | 1 µM | 100 |
| F[C@@H]1CCN(c2nccc(-c3cnn4ncccc34)n2)C1 | binding | 1 µM | 87 |
| C[C@@H]1CN(c2ccc3ncc(-c4ccc5[nH]nc(C6CC6)c5c4)n3n2)C[C@H](C)O1 | binding, competition with immobilised ligand | 0.5 µM | 52 |
| Nc1ncc2c(n1)-c1c([nH]c3ccc(C#CC4CC4)cc13)CCCC2 | binding, competition with immobilised ligand | 1 µM | 76 |
| O=C1CCc2cc(Nc3cc(OC4CCOCC4)c([N+](=O)[O-])cc3Cl)ccc2N1 | cell-free assay, competition with immobilised ligand | 1 µM | 98 |
| C[C@@H]1CCN(c2nccc(-c3cnn4ncccc34)n2)C1 | binding | 1 µM | 34 |
| CN(C)C(=O)Cn1cc(-c2nc([C@@](C)(c3ccc(-c4cnc(N)nc4)cc3)C3CC3)no2)cn1 | cell-free assay, competition with immobilised ligand | 1 µM | 94 |
| CNC(=O)[C@@H]1CC[C@@H](n2c(-c3ccc4cnccc4c3)nc3ccc(C(=O)NCc4cccc(C(N)=O)c4)cc32)C1 | binding, competition with immobilised ligand | 1 µM | 84 |
| O=C(c1ccc(Nc2ncc(Cl)c(-c3cc4ccccc4s3)n2)cc1)N1CCC(N2CCCC2)CC1 | binding, competition with immobilised ligand | 1 µM | 5.8 |
| CCC(=O)N[C@H]1CC[C@@H](C(=O)N(C)c2ccc(-c3nc4ccccc4o3)cc2)C1 | cell-free assay, competition with immobilised ligand | 1 µM | 85 |
| O=C(c1ccc(Nc2ncc(Cl)c(-c3ccc(Cl)s3)n2)cc1)N1CCC(N2CCCC2)CC1 | binding, competition with immobilised ligand | 1 µM | 1.1 |
| CN(CCCC(F)(F)F)c1nccc(-c2cnn3ncccc23)n1 | binding | 1 µM | 97 |
| O=C(N[C@H]1CCCCC/C=C\C2C[C@@]2(C(=O)O)NC(=O)[C@@H]2C[C@@H](Oc3ccncc3)CN2C1=O)OC1CCCC1 (stereo partly drawn) | binding, competition with immobilised ligand | 1 µM | 81 |
| COC(=O)Nc1nc2ccc(C(=O)c3ccccc3)cc2[nH]1 | cell-free assay, competition with immobilised ligand | 10 µM | 3 |
| CCOCCn1cc(C(=O)Nc2ccc(-n3nc(-c4cccnc4)cc3C(F)(F)F)cn2)ccc1=O | cell-free assay, competition with immobilised ligand | 1 µM | 100 |
| CC(C)(C)c1ccc(-c2nc(CBr)nn2-c2cccc(O)c2)cc1 | cell-free assay, competition with immobilised ligand | 10 µM | 65 |
| CCC(=N\O)/C(C)=C/c1ccc(F)cc1 | cell-free assay, competition with immobilised ligand | 1 µM | 100 |
| Cc1cnc(Nc2ccc(C(=O)N3CCC(N4CCCC4)CC3)cc2)nc1-c1cc2ccccc2s1 | binding, competition with immobilised ligand | 1 µM | 8.6 |
| CC1CCCN1c1nccc(-c2cnn3ncccc23)n1 (stereo not drawn) | binding | 1 µM | 79 |
| CS(=O)(=O)NCC[C@H](NC(=O)c1cncc2c1cnn2-c1ccc(F)cc1)c1ccnc(S(C)(=O)=O)c1 | cell-free assay, competition with immobilised ligand | 1 µM | 100 |
